# Active and inactive are the calls of the source. The calls are words filed in the database; no cut-off is given here.
# Columns and labels:
# [1] = target: Lysine-specific histone demethylase 1A (Homo sapiens) (UniProt O60341); assay: Inhibition of KDM1A in human NB4 cells assessed as increase in GFI1B mRNA expression at biochemical IC50 measured after 24 hrs by RT-PCR analysis relative to control; assay type: cell-based; conditions: NB-4
# LSD1/CoREST complex = LSD1/CoREST complex (Homo sapiens, UniProt O60341); assay: Inhibition of human recombinant KDM1A/CoREST expressed in Escherichia coli using mono-methylated H3-K4 peptide as substrate assessed as H2O2 release preincubated for 15 mins followed by substrate addition measured for 12 mins by fluorescence-based microplate reader analysis
# In short: (§1)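 Human recombinant KDM1A/CoREST, KDM1B, MAO A and MAO B used as enzyme sources; compounds incubated with the enzyme and results expressed as IC50.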
# [2] = target: T1, Amine oxidase [flavin-containing] A (Homo sapiens, UniProt P21397); assay: Inhibition of human recombinant MAOA expressed in Pichia pastoris preincubated for 15 mins measured after 30 mins by bioluminescent-coupled assay; in short: as §1
# T1 sequence (P21397 whole entry): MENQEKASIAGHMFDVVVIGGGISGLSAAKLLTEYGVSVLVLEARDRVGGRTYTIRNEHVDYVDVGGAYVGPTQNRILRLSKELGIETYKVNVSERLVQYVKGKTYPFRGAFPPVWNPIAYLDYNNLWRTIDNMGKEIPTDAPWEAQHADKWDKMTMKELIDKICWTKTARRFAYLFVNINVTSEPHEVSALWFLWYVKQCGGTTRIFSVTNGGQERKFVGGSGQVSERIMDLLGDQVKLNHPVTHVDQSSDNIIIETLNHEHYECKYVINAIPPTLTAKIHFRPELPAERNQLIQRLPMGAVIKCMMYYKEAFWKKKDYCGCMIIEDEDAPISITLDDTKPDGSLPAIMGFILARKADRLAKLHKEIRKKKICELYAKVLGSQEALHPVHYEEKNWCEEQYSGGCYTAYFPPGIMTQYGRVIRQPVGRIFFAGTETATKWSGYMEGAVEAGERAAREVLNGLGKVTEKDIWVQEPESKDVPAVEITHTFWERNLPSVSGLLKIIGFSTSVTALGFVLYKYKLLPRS
# [3] = target: T2, Amine oxidase [flavin-containing] B (Homo sapiens, UniProt P27338); assay: Inhibition of human recombinant MAOB expressed in Pichia pastoris preincubated for 15 mins measured after 30 mins by bioluminescent-coupled assay; in short: as §1
# T2 sequence (P27338 whole entry): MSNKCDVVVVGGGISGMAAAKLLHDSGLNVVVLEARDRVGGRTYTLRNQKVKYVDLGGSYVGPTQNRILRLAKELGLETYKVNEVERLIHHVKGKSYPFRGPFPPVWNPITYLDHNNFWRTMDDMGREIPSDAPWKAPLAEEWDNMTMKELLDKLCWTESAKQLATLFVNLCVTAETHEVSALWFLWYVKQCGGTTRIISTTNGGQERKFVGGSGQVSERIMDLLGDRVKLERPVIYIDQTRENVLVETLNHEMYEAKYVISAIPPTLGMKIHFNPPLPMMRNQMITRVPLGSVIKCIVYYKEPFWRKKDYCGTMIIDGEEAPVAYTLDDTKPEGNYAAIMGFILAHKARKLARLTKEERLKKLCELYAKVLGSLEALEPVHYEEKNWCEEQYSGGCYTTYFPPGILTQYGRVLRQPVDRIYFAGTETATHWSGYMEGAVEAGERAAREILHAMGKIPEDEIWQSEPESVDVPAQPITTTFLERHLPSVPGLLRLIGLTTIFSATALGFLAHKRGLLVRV
# [4] = target: T3, Lysine-specific histone demethylase 2 (Homo sapiens, UniProt Q8NB78); assay: Inhibition of KDM1B (unknown origin)
# T3 sequence (Q8NB78 whole entry): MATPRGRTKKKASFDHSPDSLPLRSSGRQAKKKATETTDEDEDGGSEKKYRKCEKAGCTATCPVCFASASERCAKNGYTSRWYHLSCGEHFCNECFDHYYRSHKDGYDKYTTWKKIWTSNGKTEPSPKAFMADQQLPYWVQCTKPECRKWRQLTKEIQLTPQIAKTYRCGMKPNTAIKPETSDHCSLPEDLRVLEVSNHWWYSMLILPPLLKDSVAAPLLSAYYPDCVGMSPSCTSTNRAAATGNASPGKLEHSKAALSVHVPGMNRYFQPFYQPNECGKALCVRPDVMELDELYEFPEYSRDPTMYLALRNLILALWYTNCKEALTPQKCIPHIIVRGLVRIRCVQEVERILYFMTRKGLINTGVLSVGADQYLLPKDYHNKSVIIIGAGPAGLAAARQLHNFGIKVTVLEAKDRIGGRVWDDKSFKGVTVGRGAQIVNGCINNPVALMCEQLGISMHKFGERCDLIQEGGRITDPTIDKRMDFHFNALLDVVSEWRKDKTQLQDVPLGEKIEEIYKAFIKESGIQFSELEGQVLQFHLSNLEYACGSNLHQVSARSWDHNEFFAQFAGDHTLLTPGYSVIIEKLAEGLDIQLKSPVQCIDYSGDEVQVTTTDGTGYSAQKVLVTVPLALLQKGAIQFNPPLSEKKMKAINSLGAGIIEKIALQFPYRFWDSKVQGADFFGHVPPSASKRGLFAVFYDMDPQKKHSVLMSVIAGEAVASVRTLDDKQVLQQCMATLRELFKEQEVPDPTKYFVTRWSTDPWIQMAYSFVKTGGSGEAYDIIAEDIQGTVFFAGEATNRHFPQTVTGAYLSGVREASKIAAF
# [5] = target: Lysine-specific histone demethylase 1A (Homo sapiens) (UniProt O60341); assay: Inhibition of KDM1A in human NB4 cells assessed as increase in CD11b mRNA expression at biochemical IC50 measured after 24 hrs by RT-PCR analysis relative to control; assay type: cell-based; conditions: NB-4
# [6] = Anticlonogenic activity against 129sv mouse APL blast cells assessed as inhibition of colony formation of cells at 0.25 uM measured after 7 days relative to control; assay type: functional; conditions: 168 h
# [7] = Anticlonogenic activity against human THP1 cells assessed as inhibition of colony formation of cells at 0.5 uM measured after 13 days relative to control; assay type: functional; conditions: THP-1, […]
# In short: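 THP-1 cells (RPMI, 10% FBS, 2 mM L-glutamine, 37°C, 5% CO2) plated at 250 cells/plate in enriched methylcellulose medium with compound at 0.5 µM for 13 days.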
# THP-1 [8] = assay: Induction of differentiation of human THP1 cells assessed assessed as alteration in morphology of colonies after 13 days by May Grunwald-Giemsa staining based assay; assay type: functional, cell-based
# In short: (§2)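 THP-1 cells cultured 13 days in semisolid methylcellulose with compound at 0.5 µM; colony morphology imaged, and cells recovered at end of culture examined as May Grunwald-Giemsa-stained cytospin preparations.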
# [9] = Antitumor activity against 129SvEv mouse APL blast cells implanted in nonirradiated 129SvEv mouse assessed as increase in survival of leukemic mouse at 0.0125 mg/kg, ip administered for 5 days per week for 2 weeks by Kaplan-Meier plot analysis relative to vehicle control; assay type: functional
# In short: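 One million leukemic blasts from 129SvEv mice given iv to non-irradiated syngeneic recipients; groups of at least 6 mice randomized. Dosing began once blasts appeared in peripheral blood (about day 10). Drug dissolved in 40% PEG 400 in 5% glucose and given ip. Survival compared with the vehicle group by Kaplan–Meier analysis.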
# THP-1 [10] = assay: Induction of differentiation of human THP1 cells after 13 days by cytospin assay; assay type: functional, cell-based; in short: as §2
# Homo sapiens = species: Homo sapiens; assay: Selectivity ratio of IC50 for human recombinant MAOA expressed in Pichia pastoris to IC50 for human recombinant KDM1A/CoREST expressed in Escherichia coli
# [11] = Antitumor activity against 129SvEv mouse APL blast cells implanted in nonirradiated 129SvEv mouse assessed as increase in survival of leukemic mouse at 27 mg/kg, po administered for 5 days per week for 2 weeks by Kaplan-Meier plot analysis relative to vehicle control; assay type: functional
# In short: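 Gavage in 40% PEG 400 in 5% glucose began once peripheral-blood blasts appeared (about day 10). Survival analysed by Kaplan–Meier versus vehicle. Separate arm for GFI1B: spleen cells taken after 3 days of dosing, qRT-PCR normalized to TBP.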
# [12] = Cmax in CD1 mouse at 5 mg/kg, iv administered as single dose; assay type: ADME, organism-based; design: dose 5 mg/kg, route intravenous; conditions: in vivo
# In short: (§3)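 Single dose to CD1 mice: 5 mg/kg iv in 5% glucose with 10% tween 80, or 15 mg/kg orally in 5% glucose with 40% PEG. Plasma parameters derived from concentration–time profiles.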
# [13] = Half life in CD1 mouse at 5 mg/kg, iv administered as single dose; assay type: ADME, organism-based; conditions: in vivo; in short: as §3
# [14] = AUC (0 to infinity) in CD1 mouse at 5 mg/kg, iv administered as single dose; assay type: ADME, organism-based; design: dose 5 mg/kg, time infinity, route intravenous; conditions: in vivo; in short: as §3
# [15] = Clearance in CD1 mouse at 5 mg/kg, iv administered as single dose; assay type: ADME, organism-based; conditions: in vivo; in short: as §3
# Mus musculus [16] = assay: Terminal volume of distribution in CD1 mouse at 5 mg/kg, iv administered as single dose; assay type: ADME, organism-based; conditions: in vivo; in short: as §3
# [17] = Tmax in CD1 mouse at 15 mg/kg, po administered as single dose; assay type: ADME, organism-based; conditions: in vivo; in short: as §3
# [18] = Cmax in CD1 mouse at 15 mg/kg, po administered as single dose; assay type: ADME, organism-based; design: dose 15 mg/kg, route oral; conditions: in vivo; in short: as §3
# [19] = AUC (0 to infinity) in CD1 mouse at 15 mg/kg, po administered as single dose; assay type: ADME, organism-based; design: dose 15 mg/kg, time infinity, route oral; conditions: in vivo; in short: as §3
# [20] = Oral bioavailability in CD1 mouse at 15 mg/kg administered as single dose; assay type: ADME, organism-based; conditions: in vivo; in short: as §3
# Mus musculus [21] = assay: Toxicity in nonirradiated 129SvEv mouse implanted with 129SvEv mouse APL blast cells assessed as change in body weight at 27 mg/kg, po administered for 5 days per week for 2 weeks measured during compound dosing; assay type: organism-based; conditions: in vivo
SMILES,fold change (FC) [1],IC50 (LSD1/CoREST complex),IC50 [2],IC50 [3],IC50 [4],fold change (FC) [5],inhibition at 0.25 µM [6],other results
N[C@@H]1C[C@H]1c1ccc(NC(=O)c2ccc(N3CCOCC3)c(NC(=O)OCc3ccccc3)c2)cc1 (relative stereo),4.8,61.4 nM,193 nM,62900 nM,5700 nM,3.8,59%,
N[C@H]1CC[C@H](N[C@@H]2C[C@H]2c2ccccc2)CC1,7,,48400 nM,,43400 nM,5.1,84%,inhibition at 0.5 µM [7]: 58%; Activity (THP-1 [8]): Active; Activity [9]: 14%; Activity (THP-1 [10]): Active
N[C@@H]1C[C@H]1c1ccc(NC(=O)c2ccc(N3CCOC3=O)cc2)cc1 (racemic),,33.5 nM,29.7 nM,1600 nM,,,,
N[C@@H]1C[C@H]1c1ccc(NC(=O)c2ccc(-c3ccoc3)cc2)cc1 (racemic),,22.5 nM,40 nM,87 nM,51000 nM,,,
N[C@@H]1C[C@H]1c1ccc(NC(=O)c2ccc(N3CCCCC3)c(NC(=O)OCc3ccccc3)c2)cc1 (relative stereo),,308 nM,,,,,,
CN1CCN(c2ccc(C(=O)Nc3ccc([C@@H]4C[C@H]4N)cc3)cc2)CC1 (racemic),4.9,,,,,3.2,,
CN1CCN(c2ccc(C(=O)Nc3ccc([C@@H]4C[C@H]4N)cc3)cc2NC(=O)OCc2ccccc2)CC1 (relative stereo),4.5,,1000 nM,> 100000 nM,4300 nM,3,57%,Ratio IC50 (Homo sapiens): > 10
Cl.N[C@@H]1C[C@H]1c1ccc(NC(=O)c2cccc(N3CCOC3=O)c2)cc1 (racemic),4.3,28 nM,90.5 nM,80200 nM,12600 nM,2.9,79%,Activity [11]: 15%; inhibition at 0.5 µM [7]: 51%; Activity (THP-1 [8]): Active; Cmax [12]: 3650 nM; half-life [13]: 1.92 h; AUC(0-inf) [14]: 4.62 µM·h; clearance [15]: 49.7 mL/min/kg; Vz/F (Mus musculus [16]): 8.45 L/kg; Tmax [17]: 0.667 h; Cmax [18]: 1140 nM; AUC(0-inf) [19]: 7.12 µM·h; bioavailability [20]: 55.8%; Activity (THP-1 [10]): Active; Activity (Mus musculus [21]): Non-toxic
N[C@@H]1C[C@H]1c1ccc(NC(=O)c2ccccc2)cc1,,,,,58300 nM,,73%,inhibition at 0.5 µM [7]: 8%
CN1CCC(c2ccc(C(=O)Nc3ccc([C@@H]4C[C@H]4N)cc3)cc2)CC1.Cl (racemic),4.1,51.2 nM,,,,3.4,,Tmax [17]: 18 h
CN1CCN(c2ccc(C(=O)Nc3ccc([C@@H]4C[C@H]4N)cc3)cc2)CC1.Cl.Cl (racemic),,189 nM,,,,,,Tmax [17]: 12 h
N[C@@H]1C[C@H]1c1ccc(NC(=O)c2cccc(NC(=O)OCc3ccccc3)c2)cc1 (racemic),,42.6 nM,25 nM,> 100000 nM,11600 nM,,,
N[C@@H]1C[C@H]1c1ccc(NC(=O)c2ccc(NC(=O)OCc3ccccc3)c(N3CCOCC3)c2)cc1 (relative stereo),5.6,,345 nM,27800 nM,14900 nM,3.2,57%,
CN1CCN(c2ccc(C(=O)Nc3ccc([C@@H]4C[C@H]4N)cc3)cc2)CC1 [listing 1 of 2 here],4.2,,,,,3.9,,
CN1CCN(c2ccc(C(=O)Nc3ccc([C@H]4C[C@@H]4N)cc3)cc2)CC1,3,230 nM,,,,3.1,,
CN1CCN(c2ccc(C(=O)Nc3ccc([C@@H]4C[C@H]4N)cc3)cc2)CC1 [listing 2 of 2 here],,84 nM,,,,,,
N[C@@H]1C[C@H]1c1ccc(NC(=O)c2ccc(N3CCOCC3)cc2)cc1 (racemic),,61.5 nM,54.8 nM,600 nM,74700 nM,,,
